{
  "source": "ChEMBL document CHEMBL1938276",
  "about": "“Design and synthesis of 2-heterocyclyl-3-arylthio-1H-indoles as potent tubulin polymerization and cell growth inhibitors with improved metabolic stability” (J Med Chem, 2011)",
  "key": {"[1]": {"assay": "Cmax in nude CD-1 mouse at 5 mg/kg, iv by UPLC analysis", "type": "ADME, organism-based", "set-up": "dose 5 mg/kg, route intravenous", "conditions": "in vivo", "outline": "(§1)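 Male nude CD-1 mice, 4 weeks old; single iv rapid bolus 5 mg/kg in 3% DMSO + 30% PEG400 + 0.9% NaCl, or oral gavage 15 mg/kg in 5% DMSO + 20% PEG400 + water. Blood sampled at multiple times after dosing; plasma proteins precipitated, samples stored at −80 °C, quantified by UPLC-ESI triple-quadrupole MS/MS.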"}, "[2]": {"assay": "AUC ( 0 to infinity) in nude CD-1 mouse at 5 mg/kg, iv by UPLC analysis", "type": "ADME, organism-based", "set-up": "time infinity, dose 5 mg/kg, route intravenous", "conditions": "plasma", "outline": "as §1"}, "Mus musculus [3]": {"test_system": "Mus musculus", "assay": "Volume of distribution at steady state in nude CD-1 mouse at 5 mg/kg, iv and 15 mg/kg, po by UPLC analysis", "type": "ADME, organism-based", "conditions": "in vivo", "outline": "as §1"}, "[4]": {"assay": "Cmax in nude CD-1 mouse at 15 mg/kg, po by UPLC analysis", "type": "ADME, organism-based", "set-up": "dose 15 mg/kg, route oral", "conditions": "in vivo", "outline": "as §1"}, "[5]": {"assay": "Tmax in nude CD-1 mouse at 15 mg/kg, po by UPLC analysis", "type": "ADME, organism-based", "set-up": "dose 15 mg/kg, route oral", "conditions": "in vivo", "outline": "as §1"}, "[6]": {"assay": "AUC ( 0 to infinity) in nude CD-1 mouse at 15 mg/kg, po by UPLC analysis", "type": "ADME, organism-based", "set-up": "time infinity, dose 15 mg/kg, route oral", "conditions": "plasma", "outline": "as §1"}, "Mus musculus [7]": {"test_system": "Mus musculus", "assay": "Oral bioavailability in nude CD-1 mouse at 15 mg/kg by UPLC analysis", "type": "ADME, organism-based", "conditions": "in vivo", "outline": "as §1"}, "HT-29": {"test_system": "HT-29", "assay": "Antiproliferative activity against human HT-29 cells assessed as growth inhibition after 48 hrs by MTT assay", "type": "functional, cell-based", "conditions": "HT-29, 48 h"}, "A549": {"test_system": "A549", "assay": "Antiproliferative activity against human A549 cells assessed as growth inhibition after 48 hrs by MTT assay", "conditions": "A549, 48 h"}, "[8]": {"assay": "Growth inhibition of human HSMC cells after 48 hrs by MTT assay", "type": "cell-based"}, "A10": {"test_system": "A10", "assay": "Growth inhibition of rat A10 cells after 48 hrs by MTT assay", "type": "cell-based", "conditions": "A10, 48 h"}, "[9]": {"assay": "Growth inhibition of potorous tridactylus PtK2 cells after 48 hrs by MTT assay", "type": "cell-based", "conditions": "PtK2, 48 h"}, "HUVEC": {"test_system": "HUVEC", "assay": "Growth inhibition of HUVEC cells after 48 hrs by MTT assay", "type": "cell-based", "conditions": "Homo sapiens"}, "HeLa [10]": {"test_system": "HeLa", "assay": "Cell cycle arrest in human HeLa cells assessed as accumulation at G2/M phase at 20 nM after 24 hrs by propidium iodide staining based flow cytometry analysis (reference value: 0.10 %)", "type": "functional"}, "HeLa [11]": {"test_system": "HeLa", "assay": "Induction of mitotic arrest in human HeLa cells assessed as accumulation at G2/M phase at 2 to 20 nM after 24 hrs by flow cytometry analysis relative to control", "type": "functional, cell-based"}, "HeLa [12]": {"test_system": "HeLa", "assay": "Induction apoptosis in human HeLa cells at 10 nM after 24 hrs by Annexin V-based flow cytometry analysis", "type": "functional, cell-based"}, "HeLa [13]": {"test_system": "HeLa", "assay": "Induction apoptosis in human HeLa cells at 20 nM after 24 hrs by Annexin V-based flow cytometry analysis", "type": "functional, cell-based"}, "HeLa [14]": {"test_system": "HeLa", "assay": "Induction apoptosis in human HeLa cells assessed as caspase -3 activity at 100 nM after 24 hrs by single-cell immunofluorescence assay", "type": "functional, cell-based"}, "HeLa [15]": {"test_system": "HeLa", "assay": "Induction apoptosis in human HeLa cells at 20 nM after 24 hrs by Annexin V-based flow cytometry analysis"}, "Liver microsomes": {"test_system": "Liver microsomes", "assay": "Metabolic stability in human liver microsomes assessed as compound remaining after 30 mins by LC-MS/MS analysis", "type": "ADME, Microsome", "conditions": "0.5 h", "outline": "(§2)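 Compound at 1 μM final, in duplicate, preincubated 10 min at 37 °C with liver microsomes (0.5 mg/mL final) in potassium phosphate buffer pH 7.4 with 3 mM MgCl2; started with NADP/glucose-6-phosphate/G6P dehydrogenase. Samples taken 0–30 min, quenched in acetonitrile, quantified by LC-MS/MS; percent remaining at 30 min versus time zero peak area; no-cofactor control included.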"}, "Liver": {"test_system": "Liver", "assay": "Metabolic stability in mouse liver microsomes assessed as compound remaining after 30 mins by LC-Ms/Ms analysis", "type": "ADME, Microsome", "conditions": "0.5 h", "outline": "as §2"}, "OVCAR-8": {"test_system": "OVCAR-8", "assay": "cells", "conditions": "Homo sapiens, OVCAR-8, 96 h"}, "[16]": {"assay": "Growth inhibition of doxorubicin-resistant human NCI-ADR-RES cells overexpressing P-glycoprotein after 96 hrs", "type": "functional, cell-based"}},
  "note": "Calls of active or inactive are those of the source. The rule behind the calls is not given here.",
  "data": [
    {"smiles": "COc1cc(Sc2c(-c3cc[nH]c3)[nH]c3ccccc23)cc(OC)c1OC", "values": [
      {"measurement": "Cmax", "setting": "[1]", "result": 35.7, "unit": "ng/mL"},
      {"measurement": "AUC(0-inf)", "setting": "[2]", "result": 2910, "unit": "ng·h/mL"},
      {"measurement": "Vdss", "setting": "Mus musculus [3]", "result": 1.59, "unit": "L/kg"},
      {"measurement": "Cmax", "setting": "[4]", "result": 1340, "unit": "ng/mL"},
      {"measurement": "Tmax", "setting": "[5]", "result": 2, "unit": "h"},
      {"measurement": "AUC(0-inf)", "setting": "[6]", "result": 9720, "unit": "ng·h/mL"},
      {"measurement": "F", "setting": "Mus musculus [7]", "result": 110, "unit": "%"}
    ]},
    {"smiles": "COc1ccc(/C=C\\c2cc(OC)c(OC)c(OC)c2)cc1O", "note": "[COMBRETASTATIN A4]", "values": [
      {"measurement": "IC50", "setting": "HT-29", "result": "> 10", "unit": "µM"},
      {"measurement": "IC50", "setting": "A549", "result": "> 10", "unit": "µM"},
      {"measurement": "IC50", "setting": "[8]", "result": 5, "unit": "nM"},
      {"measurement": "IC50", "setting": "A10", "result": 1, "unit": "nM"},
      {"measurement": "IC50", "setting": "[9]", "result": 3, "unit": "nM"},
      {"measurement": "IC50", "setting": "HUVEC", "result": 1, "unit": "nM"},
      {"measurement": "Activity", "setting": "HeLa [10]", "result": 80, "unit": "%"},
      {"measurement": "Activity", "setting": "HeLa [11]", "result": "Active"},
      {"measurement": "Activity", "setting": "HeLa [12]", "result": "Active"},
      {"measurement": "Activity", "setting": "HeLa [13]", "result": "Active"},
      {"measurement": "Activity", "setting": "HeLa [14]", "result": "Active"},
      {"measurement": "Activity", "setting": "HeLa [15]", "result": "Active"}
    ]},
    {"smiles": "CCOc1ccc2ccc(=O)oc2c1", "note": "[ETHOXYCOUMARIN]", "values": [
      {"measurement": "Stability", "setting": "Liver microsomes", "result": 6.6, "unit": "%"},
      {"measurement": "Stability", "setting": "Liver", "result": 0.07, "unit": "%"}
    ]},
    {"smiles": "CC(=O)O[C@H]1C(=O)[C@@]2(C)[C@H]([C@H](OC(=O)c3ccccc3)[C@]3(O)C[C@H](OC(=O)[C@H](O)[C@@H](NC(=O)c4ccccc4)c4ccccc4)C(C)=C1C3(C)C)[C@]1(OC(C)=O)CO[C@@H]1C[C@@H]2O", "note": "[PACLITAXEL]", "values": [
      {"measurement": "IC50", "setting": "OVCAR-8", "result": 2, "unit": "nM"}
    ]},
    {"smiles": "CC[C@]1(O)C[C@@H]2CN(CCc3c([nH]c4ccccc34)[C@@](C(=O)OC)(c3cc4c(cc3OC)N(C)[C@H]3[C@@](O)(C(=O)OC)[C@H](OC(C)=O)[C@]5(CC)C=CCN6CC[C@]43[C@@H]65)C2)C1", "note": "[VINBLASTINE]", "values": [
      {"measurement": "Activity", "setting": "HeLa [10]", "result": 80, "unit": "%"},
      {"measurement": "Activity", "setting": "HeLa [11]", "result": "Active"},
      {"measurement": "Activity", "setting": "HeLa [12]", "result": "Active"},
      {"measurement": "Activity", "setting": "HeLa [13]", "result": "Active"},
      {"measurement": "Activity", "setting": "HeLa [14]", "result": "Active"},
      {"measurement": "IC50", "setting": "OVCAR-8", "result": 15, "unit": "nM"},
      {"measurement": "Activity", "setting": "HeLa [15]", "result": "Active"}
    ]},
    {"smiles": "CCC1=C[C@@H]2CN(C1)Cc1c([nH]c3ccccc13)[C@@](C(=O)OC)(c1cc3c(cc1OC)N(C)[C@H]1[C@@](O)(C(=O)OC)[C@H](OC(C)=O)[C@]4(CC)C=CCN5CC[C@]31[C@@H]54)C2", "note": "[VINORELBINE]", "values": [
      {"measurement": "IC50", "setting": "[16]", "result": 5, "unit": "µM"}
    ]}
  ]
}
